Bioassay records: PubChem BioAssay, Broad Institute
This is a sample that favours compounds with a hit; in the whole collection about 3.1% have one here.
FN deposit inh: fibronectin deposition inhibition. AH1F fibroblasts, Alexa488-fibronectin deposition fluorescence, overnight. inhibition, % at 12.6 µM. 0.086% of 350,000 active. AID 743247;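 active = mean inhibition across replicates of 30% or more, regardless of how many single replicates reach that level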
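Assay system: AH1F fibroblasts assembling fluorescent fibronectin matrix; Amount: 10000 AH1F cells per well; Buffer or medium: DMEM, 2% serum; Probe or stimulus: Alexa488-fibronectin, 24 nM final in well; Doses: single compound dose, delivered by pin transfer; Incubation: 1 h adhesion, overnight exposure; Measured by: fluorescence 485/525 nm; Read-out: fibronectin deposition inhibition.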
PAX8 inh HTS: inhibitors of PAX8 transcriptional activity in RMG-I cells; inhibition, % at 12.6 µM; AID 652154; 1.2% of 360,000 active; RMG-I TPO-luciferase reporter, SteadyGlo, 24 h;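 active = mean replicate inhibition at least 60% with every replicate also reaching 60%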;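 note: luciferase light reporting Pax8 driven TPO promoter activity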
EWS-Fli inh: EWS/Fli transcriptional activity inhibition; A673 NR0B1-luciferase reporter, viability-normalised; inhibition, % at 12.6 µM; 0.67% of 350,000 active; AID 651661;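 active = mean inhibition of at least 50% after viability correction, with every replicate also passing that limit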;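 note: firefly luciferase signal divided by Alamar Blue viability fluorescence both relative to DMSO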
PGC1a acetyl inh: PGC1a acetylation modulation, inhibitor mode; U2OS PGC1a acetylation, AlphaScreen anti-acetyl-lysine; with virally co-expressed GCN5 acetyltransferase; 0.17% of 350,000 active; inhibition, % at 15.6 µM;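 active = every replicate shows inhibition of at least 40%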
FGF22 binding-1: shifts melting point of recombinant human FGF22; recombinant FGF22 thermal shift, SYPRO orange fluorescence; percent of sucrose octasulfate shift, DMSO zero; activity (Tm shift, normalised), % at 9.99 µM; 1.5% of 340,000 active;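 active = mean Tm shift, scaled 0 neutral to 100 positive control, at about 1.3% or above, every replicate too, limit read from the data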
Target sequence (Q9HCT0 whole entry, looked up): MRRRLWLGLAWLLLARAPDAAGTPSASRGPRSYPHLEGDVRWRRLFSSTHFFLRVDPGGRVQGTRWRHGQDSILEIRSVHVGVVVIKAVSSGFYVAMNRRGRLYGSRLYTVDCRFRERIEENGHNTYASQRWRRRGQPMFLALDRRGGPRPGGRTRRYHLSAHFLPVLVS
HIV Env fusion: blocks HIV Env-driven cell-cell fusion. HeLa-JRFL Env/CEM21 cell fusion, luciferase. inhibition, % at 12.3 µM. 1.1% of 360,000 active;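 active = mean replicate inhibition score of at least 50 and every replicate individually at or above 50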
FGF22 binding-2: binders of human FGF22 by thermal shift. shares compounds with FGF22 binding-1. recombinant FGF22 thermal shift, SYPRO orange fluorescence. thermal shift activity, °C (ΔTm) at 38 µM. 2% of 1,000 active;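 active = fitted rise in melting shift crosses a set limit at or below the top valid dose tested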
SYPRO no-protein: shows thermal shift signal without protein, FGF22 counter-screen; 2% of 1,000 active; shares compounds with FGF22 binding-1; AC50, µM (titrated, usually from 38 µM); compound-only SYPRO orange thermal shift counter-screen, no protein; AID 743019;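 active = rising signal whose fitted curve reaches the 0.54 level within the top valid dose, showing a melting point, actives reach about 13 µM in these data; inactive = the rest, including activity in the opposite direction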; note: value is where the raw curve crosses a fixed level and not half-maximal
Numbers stand for hits; - = inactive; . = not tested or not shown; ! = a repeat was not active.

SMILES | FN deposit inh | PAX8 inh HTS | EWS-Fli inh | PGC1a acetyl inh | FGF22 binding-1 | HIV Env fusion | FGF22 binding-2 | SYPRO no-protein
CO[C@@H]1CN(C)C(=O)c2ccc(NC(C)=O)cc2OC[C@@H](C)N(C(=O)Cc2ccccn2)C[C@H]1C | - | . | - | - | 1.4 | - | - | -
CCN1/C(=c2/s/c(=C3/C(=O)N(c4ccccc4)N=C3C)n(CC)c2=O)C=Cc2ccccc21 | - | - | - | - | - | - | . | .
O=C(Cc1cccnc1)N[C@@H]1CC[C@@H](CCn2cc(-c3ccccc3F)nn2)O[C@@H]1CO | . | - | - | - | 1.3 | - | - | -
CCCC(=O)Nc1ccc2c(c1)C(=O)N(C)C[C@@H](OC)[C@H](C)CN(Cc1ccncc1)[C@@H](C)CO2 | - | . | - | - | . | . | . | .
CC(=O)Nc1ccc(S(=O)(=O)Nc2nc3ccc([N+](=O)[O-])cc3s2)cc1 | - | - | - | - | 3.4 | - | - | -
COCC(=O)N(C)C[C@H]1Oc2ncc(C#Cc3ccc(OC)cc3)cc2C(=O)N([C@H](C)CO)C[C@@H]1C | . | . | - | - | - | - | . | .
COc1ccc(/C=N/NC(=O)c2ccc(NS(=O)(=O)c3cccs3)cc2)cc1 | - | - | - | - | 1.7 | . | - | -
Cc1ccc(S(=O)(=O)N(C)C[C@H]2OCCCC[C@@H](C)Oc3ccc(NS(=O)(=O)c4ccccc4)cc3C(=O)N([C@@H](C)CO)C[C@@H]2C)cc1 | . | - | - | - | - | - | . | .
C[C@@H]1CN([C@H](C)CO)C(=O)c2cc(NC(=O)CCC(F)(F)F)ccc2O[C@@H]1CN(C)C | . | - | - | - | - | . | . | .
CC=Cc1ccc2n(c1=O)C[C@H]1[C@H](CO)[C@@H](C(=O)NCc3ccccn3)[C@@H]2N1CCC (mixture of isomers) | . | - | - | - | - | . | . | .
O=C(C1CCCC1)N1CC2(C1)[C@H](c1ccccc1)[C@@H](CO)N2CC1CC1 | - | - | - | - | 1.6 | . | - | -
CC1(C)CCC(=O)N2CC[C@H]3C[C@H](OC(=O)Nc4ccccc4)C[C@@H]1[C@H]32 | - | - | - | - | 2.1 | - | - | -
COc1cc(NC(=O)c2cnc(N)s2)cc(C(=O)Nc2cccc(C(F)(F)F)c2)c1 | - | - | - | - | 1.7! | - | - | -
COc1ccc(/C(O)=C/C(=O)C(=O)NNC(=O)c2ccccc2)cc1 | - | - | - | - | 29 | - | - | -
N#C[C@H]1[C@@H](c2ccc(C3=CCCCC3)cc2)[C@@H](CO)N1S(=O)(=O)c1ccccc1 | - | - | - | - | 1.9 | . | - | -
Cn1nc(C(C)(C)C)cc1NC(=O)C1(C)CCN1C(=O)CCc1ccccc1 (stereo unspecified) | - | - | - | . | - | - | . | .
N#C[C@@H]1[C@@H](c2ccc(C3=CCCC3)cc2)[C@@H](CO)N1C(=O)NC1CCCC1 | - | - | - | - | - | - | . | .
CC1(C(=O)NCc2ccccc2)Cc2c(-c3cccc(C(F)(F)F)c3)ccnc2O1 (stereo unspecified) | - | - | - | - | - | - | . | .
Oc1ccc(C=NNC(=S)Nc2ccccc2)nc1 | - | - | - | . | 1.5 | - | - | -
NS(=O)(=O)c1ccc(NC(=O)Nc2cccc(Cl)c2)cc1 | - | - | - | - | 2.2 | - | - | -
NS(=O)(=O)c1cccc(NC(=O)c2ccc(NS(=O)(=O)c3cccc([N+](=O)[O-])c3)cc2)c1 | - | - | - | - | 3.1 | . | - | -
C[C@@H]1CN([C@H](C)CO)C(=O)c2cc(NS(=O)(=O)c3ccccc3)ccc2O[C@@H](C)CCCCO[C@@H]1CN(C)S(=O)(=O)c1ccc(Cl)cc1 | - | - | - | - | - | - | . | .
C[C@@H]1CN([C@H](C)CO)C(=O)c2cc(C3=CCCC3)cnc2O[C@@H]1CN(C)C(=O)c1ccncc1 | - | . | - | - | - | - | . | .
CO[C@H]1CN(C)C(=O)c2cc(NC(=O)Nc3ccc(Cl)cc3)ccc2OC[C@@H](C)N(C(=O)Nc2c(C)noc2C)C[C@H]1C | - | - | - | - | . | - | . | .
CC(C)c1ccc(NC(=O)[C@H](Cc2c[nH]c3ccccc23)NC(=O)[C@@H]2Cc3ccccc3CN2)cc1 | . | . | - | - | - | . | . | .
SMILES | FN deposit inh | PAX8 inh HTS | EWS-Fli inh | PGC1a acetyl inh | FGF22 binding-1 | HIV Env fusion | FGF22 binding-2 | SYPRO no-protein
Cc1cc(N/N=C/c2ccccc2Cl)nc(NCc2ccccc2)n1 | - | - | . | . | . | . | . | .
CO[C@@H]1CN(C)C(=O)c2cc(NS(=O)(=O)c3ccc(-c4ccccc4)cc3)ccc2OC[C@@H](C)NC[C@@H]1C | - | . | - | - | - | - | . | .
COc1ccc(/C=N/NC(=O)c2cccnc2)cc1 | - | - | - | . | - | - | . | .
COc1ccc(NS(=O)(=O)c2cc(N=Nc3c(O)[nH]c(=O)[nH]c3=O)ccc2Cl)cc1 | - | - | - | - | 1.4 | . | - | -
C/C=C/c1ccccc1[C@@H]1[C@@H](C#N)N(C(C)=O)[C@@H]1CO | - | . | - | - | 1.3 | . | - | -
CC1(C)CC(=O)/C(=C(\O)CCCN2C(=O)c3ccccc3C2=O)C(=NCC(=O)O)C1 | - | - | - | - | - | - | . | .
O=[N+]([O-])c1ccc(/C=N/Nc2ccc3ccccc3c2)o1 | - | - | - | . | 2.1 | - | - | -
C[C@H]1CN([C@@H](C)CO)C(=O)c2cc(NS(=O)(=O)c3cn(C)cn3)ccc2O[C@H]1CN(C)Cc1ccccc1 | . | - | - | . | 24 | - | - | -
C[C@H]1CN([C@@H](C)CO)C(=O)Cc2cc(NC(=O)NC3CCCCC3)ccc2O[C@@H]1CN(C)CC1CC1 | . | . | - | - | - | - | . | .
O=C(Nc1ccc(S(=O)(=O)Nc2ccccn2)cc1)c1cccc([N+](=O)[O-])c1 | - | - | . | - | 36 | - | - | -
COc1ccc2cc(CCNC(=O)c3cc4ccccc4o3)c(=O)[nH]c2c1 | - | - | - | - | 1.8 | - | - | -
COc1ccc(N2C(=O)CC(Sc3nc4ccccc4s3)C2=O)cc1 (stereo unspecified) | - | - | - | - | - | - | . | .
CO[C@H]1CC[C@@H]2CCOc3ccc(C#N)cc3C(=O)N(C)C[C@@H](c3ccccc3)CC(=O)N(C)C[C@@H]1O2 | - | - | - | . | - | - | . | .
COc1ccc(C#Cc2cnc3c(c2)C(=O)N([C@@H](C)CO)C[C@H](C)[C@H](CN(C)CC2CC2)O3)cc1 | . | - | - | - | - | . | . | .
CO[C@H]1CN(C)C(=O)c2cc(NC(=O)c3ccccc3)ccc2OC[C@H](C)N(C(=O)C2CC2)C[C@@H]1C | - | . | - | - | - | - | . | .
